Reference: ChEMBL document CHEMBL1926683, “Synthesis and anticancer activity of 4β-alkylamidochalcone and 4β-cinnamido linked podophyllotoxins as apoptotic inducing agents” (Eur J Med Chem, 2012)

What was measured:
Format in all cases: functional, cell-based
[1] = test system: A-375; test: Anticancer activity against human A375 cells after 48 hrs by MTT assay; conditions: A-375, 48 h
Outline: (§1)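 MTT assay. Cells seeded at 1 × 10⁴/well in DMEM with 10% FBS and held 24 h at 37 °C in CO₂. Compounds were diluted in culture medium and added alongside vehicle controls, then incubated 48 h. MTT (5 mg/ml stock) was added for 4 h. Supernatant was removed, formazan dissolved in DMSO, and absorbance read at 540 nm.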

[2] = test system: ACHN; test: Anticancer activity against human ACHN cells after 48 hrs by MTT assay; outline: as §1
[3] = test system: MCF7; test: Anticancer activity against human MCF7 cells after 48 hrs by MTT assay; conditions: MCF7, 48 h; outline: as §1
[4] = test system: A549; test: Anticancer activity against human A549 cells after 48 hrs by MTT assay; conditions: A549, 48 h; outline: as §1
[5] = test system: HT-29; test: Anticancer activity against human HT-29 cells after 48 hrs by MTT assay; conditions: HT-29, 48 h; outline: as §1

| SMILES | IC50 [1] [µM] | IC50 [2] [µM] | IC50 [3] [µM] | IC50 [4] [µM] | IC50 [5] [µM] |
| --- | --- | --- | --- | --- | --- |
| COc1cc(/C=C/C(=O)N[C@@H]2c3cc4c(cc3[C@@H](c3cc(OC)c(OC)c(OC)c3)[C@H]3C(=O)OC[C@@H]32)OCO4)cc(OC)c1OC | 14 | 13.1 | 17.7 | 7.9 | 8.34 |
| COc1cc(/C=C/C(=O)c2cc(OC)c(OC)c(OC)c2)ccc1OCCCCCC(=O)N[C@@H]1c2cc3c(cc2[C@@H](c2cc(OC)c(OC)c(OC)c2)[C@H]2C(=O)OC[C@@H]21)OCO3 | 9.8 | 19.5 | 10.2 | 13.6 | 12.1 |
| COc1cccc(C(=O)/C=C/c2ccc(OCCCCCC(=O)N[C@@H]3c4cc5c(cc4[C@@H](c4cc(OC)c(OC)c(OC)c4)[C@H]4C(=O)OC[C@@H]43)OCO5)c(OC)c2)c1 | 20.1 | 13.7 | 17.5 | 14.4 | 11.9 |
| COc1cc(C(=O)/C=C/c2ccc(OCCCCCC(=O)N[C@@H]3c4cc5c(cc4[C@@H](c4cc(OC)c(OC)c(OC)c4)[C@H]4C(=O)OC[C@@H]43)OCO5)cc2)cc(OC)c1OC | 18.4 | 16.5 | 24.8 | 21.5 | 15.3 |
| COc1cc([C@@H]2c3cc4c(cc3[C@@H](NC(=O)/C=C/c3ccc(Cl)c(Cl)c3)[C@H]3COC(=O)[C@H]23)OCO4)cc(OC)c1OC | 13.2 | 17.7 | 20.1 | 8.4 | 21 |
| COc1cc(C(=O)/C=C/c2ccc(OCC(=O)N[C@@H]3c4cc5c(cc4[C@@H](c4cc(OC)c(OC)c(OC)c4)[C@H]4C(=O)OC[C@@H]43)OCO5)cc2)cc(OC)c1OC | 25.8 | 10.2 | 24.2 | 19.1 | 12.4 |
| COc1cc(/C=C/C(=O)c2c(C)nc3ccccc3c2-c2ccccc2)ccc1OCC(=O)N[C@@H]1c2cc3c(cc2[C@@H](c2cc(OC)c(OC)c(OC)c2)[C@H]2C(=O)OC[C@@H]21)OCO3 | 7.7 | 15.7 | 11.2 | 13.4 | 7.75 |
| COc1cc(C(=O)/C=C/c2cccc(OCC(=O)N[C@@H]3c4cc5c(cc4[C@@H](c4cc(OC)c(OC)c(OC)c4)[C@H]4C(=O)OC[C@@H]43)OCO5)c2)cc(OC)c1OC | 18.2 | 9.1 | 24.4 | 16.8 | 15.6 |
| O=C(O)/C=C/c1ccccc1 [CINNAMIC ACID] | 64 | 91 | 108 | 87 | 114 |
| COc1cc([C@@H]2c3cc4c(cc3[C@@H](NC(=O)/C=C/c3ccc(F)cc3)[C@H]3COC(=O)[C@H]23)OCO4)cc(OC)c1OC | 9.5 | 18.6 | 14.6 | 6.8 | 7.1 |
| COc1cccc2c1C(=O)c1c(O)c3c(c(O)c1C2=O)C[C@@](O)(C(=O)CO)C[C@@H]3O[C@H]1C[C@H](N)[C@H](O)[C@H](C)O1 [DOXORUBICIN] | 5.51 | 0.79 | 2.02 | 2.18 | 1.06 |
| COc1cc([C@@H]2c3cc4c(cc3[C@@H](NC(=O)/C=C/c3ccc(Br)cc3)[C@H]3COC(=O)[C@H]23)OCO4)cc(OC)c1OC | 17.8 | 14.3 | 11.2 | 9.5 | 19.2 |
| COc1ccc(/C=C/C(=O)c2cc(OC)c(OC)c(OC)c2)cc1OCCCCCC(=O)N[C@@H]1c2cc3c(cc2[C@@H](c2cc(OC)c(OC)c(OC)c2)[C@H]2C(=O)OC[C@@H]21)OCO3 | 10.3 | 13.4 | 12.6 | 16.7 | 6.47 |
| COc1cc([C@@H]2c3cc4c(cc3[C@@H](NC(=O)/C=C/c3ccc([N+](=O)[O-])cc3)[C@H]3COC(=O)[C@H]23)OCO4)cc(OC)c1OC | 14.5 | 12.8 | 10.1 | 8.2 | 18.1 |
| COc1cc(C(=O)/C=C/c2cccc(OCCCCCC(=O)N[C@@H]3c4cc5c(cc4[C@@H](c4cc(OC)c(OC)c(OC)c4)[C@H]4C(=O)OC[C@@H]43)OCO5)c2)cc(OC)c1OC | 11.5 | 20.8 | 8.3 | 14.7 | 21.1 |
| COc1cc(/C=C/C(=O)c2c(C)nc3ccccc3c2-c2ccccc2)ccc1OCCCCCC(=O)N[C@@H]1c2cc3c(cc2[C@@H](c2cc(OC)c(OC)c(OC)c2)[C@H]2C(=O)OC[C@@H]21)OCO3 | 6.8 | 9.46 | 2.2 | 7.7 | 8.9 |
| COc1ccc(C(=O)/C=C/c2ccc(OCC(=O)N[C@@H]3c4cc5c(cc4[C@@H](c4cc(OC)c(OC)c(OC)c4)[C@H]4C(=O)OC[C@@H]43)OCO5)c(OC)c2)cc1 | 9.3 | 16.1 | 16.2 | 8.3 | 16.9 |
| COc1cc(/C=C/C(=O)c2ccc(F)cc2)ccc1OCCCCCC(=O)N[C@@H]1c2cc3c(cc2[C@@H](c2cc(OC)c(OC)c(OC)c2)[C@H]2C(=O)OC[C@@H]21)OCO3 | 11.4 | 9.3 | 15.8 | 5.9 | 11.7 |
| COc1ccc(/C=C/C(=O)N[C@@H]2c3cc4c(cc3[C@@H](c3cc(OC)c(OC)c(OC)c3)[C@H]3C(=O)OC[C@@H]32)OCO4)cc1 | 19.1 | 17.8 | 15.7 | 7.7 | 17.6 |
| COc1cc(/C=C/C(=O)c2ccc(F)cc2)ccc1OCC(=O)N[C@@H]1c2cc3c(cc2[C@@H](c2cc(OC)c(OC)c(OC)c2)[C@H]2C(=O)OC[C@@H]21)OCO3 | 12.2 | 26.7 | 19.1 | 26.4 | 21.6 |
| COc1cc([C@@H]2c3cc4c(cc3[C@H](O)[C@H]3COC(=O)[C@H]23)OCO4)cc(OC)c1OC [PODOFILOX] | 2.62 | 2.12 | 1.18 | 3.75 | 0.78 |
| COc1cc([C@@H]2c3cc4c(cc3[C@@H](NC(=O)/C=C/c3ccc(Cl)cc3)[C@H]3COC(=O)[C@H]23)OCO4)cc(OC)c1OC | 5.7 | 7.54 | 13.7 | 8.8 | 11.4 |
| COc1ccc(/C=C/C(=O)c2cc(OC)c(OC)c(OC)c2)cc1OCC(=O)N[C@@H]1c2cc3c(cc2[C@@H](c2cc(OC)c(OC)c(OC)c2)[C@H]2C(=O)OC[C@@H]21)OCO3 | 11.5 | 11.1 | 15.4 | 11.7 | 5.98 |
| O=C(O)/C=C/c1ccc(C(F)(F)F)cc1 | 91 | 128 | 142 | 56 | 75 |
| COc1cccc(C(=O)/C=C/c2ccc(OCC(=O)N[C@@H]3c4cc5c(cc4[C@@H](c4cc(OC)c(OC)c(OC)c4)[C@H]4C(=O)OC[C@@H]43)OCO5)c(OC)c2)c1 | 13.8 | 13.8 | 21.8 | 9.1 | 8.1 |
